Columns and labels:
Type in all cases: ADME, organism-based
Homo sapiens [1] = test: Dose normalized AUC (0-24h) in opiate abstinence syndrome patient at 30 to 100 mg, po QD after 2 days; conditions: in vivo
Procedure, shortened: (§1)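 Male patients on individualized once-daily methadone (30-100 mg) sampled on day 2, before any coadministration. Plasma taken at 1, 2, 3, 4, 6, 8, 10, 12, 16 and 24 h postdose. (R)- and (S)-methadone quantified by chiral LC-MS/MS (range 5 to 500 ng/ml per enantiomer). Noncompartmental analysis: Cmax/Tmax observed, AUC0-24 by linear/log-trapezoidal method. Normalized lines scaled to a 100-mg dose.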

Homo sapiens [2] = test: Dose normalized Cmax in opiate abstinence syndrome patient at 30 to 100 mg, po QD after 2 days; conditions: in vivo, 48 h; procedure, shortened: as §1
[3] = Dose normalized Tmax in opiate abstinence syndrome patient at 30 to 100 mg, po QD after 2 days; conditions: human, in vivo; procedure, shortened: as §1
[4] = AUC (0-24h) in opiate abstinence syndrome patient at 30 to 100 mg, po QD after 2 days; conditions: human, plasma; procedure, shortened: as §1
[5] = Cmax in opiate abstinence syndrome patient at 30 to 100 mg, po QD after 2 days; conditions: human, in vivo; procedure, shortened: as §1

SMILES: CCC(=O)C(C[C@H](C)N(C)C)(c1ccccc1)c1ccccc1 [ESMETHADONE]
- AUC (Homo sapiens [1]): 5730 ng·h/mL
- Cmax (Homo sapiens [2]): 366 ng/mL
- Tmax [3]: 1 h
- AUC [4]: 4030 ng·h/mL
- Cmax [5]: 287 ng/mL

SMILES: CCC(=O)C(C[C@@H](C)N(C)C)(c1ccccc1)c1ccccc1 [LEVOMETHADONE]
- AUC (Homo sapiens [1]): 5540 ng·h/mL
- Cmax (Homo sapiens [2]): 322 ng/mL
- Tmax [3]: 1 h
- AUC [4]: 4300 ng·h/mL
- Cmax [5]: 256 ng/mL

Reference: ChEMBL document CHEMBL1142156, “Pharmacokinetic interaction between voriconazole and methadone at steady state in patients on methadone therapy” (Antimicrob Agents Chemother, 2007)
